From ChEMBL document CHEMBL1146021, “Calcium channel antagonists discovered by a multidisciplinary approach” (J Med Chem, 2006)
Activity calls are given as the source filed them.

Key:
Cavia porcellus [1] = species on record: Cavia porcellus; test: Negative inotropic activity in guinea pig left atrium; format: functional; settings: Cardiac atrium
Procedure, shortened: (§1)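 Guinea-pig left atria driven at 1 Hz (0.6-0.8 ms pulses, about 50% threshold voltage) in PSS, 35 °C, pH 7.4, 95% O2/5% CO2. Isometric tension recorded. Cumulative concentrations 0.01-100 μM in DMSO (≤0.3%), each to steady state. Percent decrease in developed tension, n = 4-6. EC50 by Probit analysis.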

Cavia porcellus [2] = species on record: Cavia porcellus; test: Negative inotropic activity in guinea pig left atrium at 50 uM; format: functional, Cardiac atrium; procedure, shortened: as §1
Cavia porcellus [3] = species on record: Cavia porcellus; test: Negative chronotropic activity in guinea pig right atrium at 5 uM; format: functional, Cardiac atrium
Procedure, shortened: (§2)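 Spontaneously beating guinea-pig right atria in PSS, 35 °C, pH 7.4, 95% O2/5% CO2. Cumulative concentrations 0.01-100 μM in DMSO (≤0.3% in bath), each to steady state. Rate decrease taken as percent of control (pretreatment 170-195 beats/min), n = 6-8. EC30 by Probit analysis.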

Cavia porcellus [4] = species on record: Cavia porcellus; test: Vasorelaxant activity assessed as inhibition of calcium-induced contraction of potassium ion-depolarized guinea pig aortic strips at 100 uM; format: functional, Aorta; design: scale not given: the % may be the effect or the level left
Procedure, shortened: (§3)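 Helicoidal guinea-pig aortic strips in aerated PSS at 35 °C, contracted with 80 mM KCl (K+ substituted for Na+). At plateau (about 45 min), compounds added cumulatively at 0.1-500 μM in DMSO vehicle. Relaxation measured isometrically. IC50 by Probit analysis, n = 6-8.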

Cavia porcellus [5] = species on record: Cavia porcellus; test: Negative inotropic activity in guinea pig left atrium at 500 uM; format: functional, Cardiac atrium
Cavia porcellus [6] = species on record: Cavia porcellus; test: Negative chronotropic activity in guinea pig right atrium at 100 uM; format: functional, Cardiac atrium; settings: in the assay text read “50 uM” for “100 uM”; procedure, shortened: as §2
Cavia porcellus [7] = species on record: Cavia porcellus; test: Vasorelaxant activity assessed as inhibition of calcium-induced contraction of potassium ion-depolarized guinea pig aortic strips at 50 uM; format: functional, Aorta; design: scale not given: the % may be the effect or the level left; procedure, shortened: as §3
Cavia porcellus [8] = species on record: Cavia porcellus; test: Antagonist activity against calcium channel assessed as inhibition of carbachol-induced tonic contraction of guinea pig ileum longitudinal smooth muscle; format: functional
Procedure, shortened: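 Guinea-pig ileum longitudinal smooth muscle segments (2 cm), 300-400 mg resting tension, 37 °C, oxygenated Hepes-buffered PSS at pH 7.4, equilibrated 1 h. Two control carbachol curves run 30 min apart. Test agent (10 μM) added 30 min before the carbachol curve. Isometric inhibition expressed as percent of control.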

Cavia porcellus [9] = species on record: Cavia porcellus; test: Negative inotropic activity in guinea pig left ventricular papillary muscle; format: functional; settings: Muscle tissue
Cavia porcellus [10] = species on record: Cavia porcellus; test: Cardiac activity in guinea pig heart measured as decrease in coronary perfusion pressure at 1 uM relative to control; format: functional
Procedure, shortened: (§4)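 Langendorff-perfused isolated hearts from female guinea-pigs (300-400 g). Compounds given cumulatively at 0.001-1 μM, each step held to steady state (about 30 min). Read-outs: surface ECG (PR interval, heart rate), intraventricular balloon +(dP/dt)max and coronary perfusion pressure. Results given as percent change from basal at 1 μM, mean ± SEM.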

Cavia porcellus [11] = species on record: Cavia porcellus; test: Cardiac activity in guinea pig heart measured as prolongation of atrioventricular conduction time at 1 uM relative to control; format: functional; procedure, shortened: as §4
[12] = target: T1, Voltage-dependent L-type calcium channel subunit alpha-1C (Rattus norvegicus, UniProt P22002); test: Inhibition of [3H]diltiazem binding to Sprague-Dawley rat cardiomyocytes at 100 uM relative to control; settings: read-out: Activity
T1 sequence (P22002 whole entry, the tested form may be a part): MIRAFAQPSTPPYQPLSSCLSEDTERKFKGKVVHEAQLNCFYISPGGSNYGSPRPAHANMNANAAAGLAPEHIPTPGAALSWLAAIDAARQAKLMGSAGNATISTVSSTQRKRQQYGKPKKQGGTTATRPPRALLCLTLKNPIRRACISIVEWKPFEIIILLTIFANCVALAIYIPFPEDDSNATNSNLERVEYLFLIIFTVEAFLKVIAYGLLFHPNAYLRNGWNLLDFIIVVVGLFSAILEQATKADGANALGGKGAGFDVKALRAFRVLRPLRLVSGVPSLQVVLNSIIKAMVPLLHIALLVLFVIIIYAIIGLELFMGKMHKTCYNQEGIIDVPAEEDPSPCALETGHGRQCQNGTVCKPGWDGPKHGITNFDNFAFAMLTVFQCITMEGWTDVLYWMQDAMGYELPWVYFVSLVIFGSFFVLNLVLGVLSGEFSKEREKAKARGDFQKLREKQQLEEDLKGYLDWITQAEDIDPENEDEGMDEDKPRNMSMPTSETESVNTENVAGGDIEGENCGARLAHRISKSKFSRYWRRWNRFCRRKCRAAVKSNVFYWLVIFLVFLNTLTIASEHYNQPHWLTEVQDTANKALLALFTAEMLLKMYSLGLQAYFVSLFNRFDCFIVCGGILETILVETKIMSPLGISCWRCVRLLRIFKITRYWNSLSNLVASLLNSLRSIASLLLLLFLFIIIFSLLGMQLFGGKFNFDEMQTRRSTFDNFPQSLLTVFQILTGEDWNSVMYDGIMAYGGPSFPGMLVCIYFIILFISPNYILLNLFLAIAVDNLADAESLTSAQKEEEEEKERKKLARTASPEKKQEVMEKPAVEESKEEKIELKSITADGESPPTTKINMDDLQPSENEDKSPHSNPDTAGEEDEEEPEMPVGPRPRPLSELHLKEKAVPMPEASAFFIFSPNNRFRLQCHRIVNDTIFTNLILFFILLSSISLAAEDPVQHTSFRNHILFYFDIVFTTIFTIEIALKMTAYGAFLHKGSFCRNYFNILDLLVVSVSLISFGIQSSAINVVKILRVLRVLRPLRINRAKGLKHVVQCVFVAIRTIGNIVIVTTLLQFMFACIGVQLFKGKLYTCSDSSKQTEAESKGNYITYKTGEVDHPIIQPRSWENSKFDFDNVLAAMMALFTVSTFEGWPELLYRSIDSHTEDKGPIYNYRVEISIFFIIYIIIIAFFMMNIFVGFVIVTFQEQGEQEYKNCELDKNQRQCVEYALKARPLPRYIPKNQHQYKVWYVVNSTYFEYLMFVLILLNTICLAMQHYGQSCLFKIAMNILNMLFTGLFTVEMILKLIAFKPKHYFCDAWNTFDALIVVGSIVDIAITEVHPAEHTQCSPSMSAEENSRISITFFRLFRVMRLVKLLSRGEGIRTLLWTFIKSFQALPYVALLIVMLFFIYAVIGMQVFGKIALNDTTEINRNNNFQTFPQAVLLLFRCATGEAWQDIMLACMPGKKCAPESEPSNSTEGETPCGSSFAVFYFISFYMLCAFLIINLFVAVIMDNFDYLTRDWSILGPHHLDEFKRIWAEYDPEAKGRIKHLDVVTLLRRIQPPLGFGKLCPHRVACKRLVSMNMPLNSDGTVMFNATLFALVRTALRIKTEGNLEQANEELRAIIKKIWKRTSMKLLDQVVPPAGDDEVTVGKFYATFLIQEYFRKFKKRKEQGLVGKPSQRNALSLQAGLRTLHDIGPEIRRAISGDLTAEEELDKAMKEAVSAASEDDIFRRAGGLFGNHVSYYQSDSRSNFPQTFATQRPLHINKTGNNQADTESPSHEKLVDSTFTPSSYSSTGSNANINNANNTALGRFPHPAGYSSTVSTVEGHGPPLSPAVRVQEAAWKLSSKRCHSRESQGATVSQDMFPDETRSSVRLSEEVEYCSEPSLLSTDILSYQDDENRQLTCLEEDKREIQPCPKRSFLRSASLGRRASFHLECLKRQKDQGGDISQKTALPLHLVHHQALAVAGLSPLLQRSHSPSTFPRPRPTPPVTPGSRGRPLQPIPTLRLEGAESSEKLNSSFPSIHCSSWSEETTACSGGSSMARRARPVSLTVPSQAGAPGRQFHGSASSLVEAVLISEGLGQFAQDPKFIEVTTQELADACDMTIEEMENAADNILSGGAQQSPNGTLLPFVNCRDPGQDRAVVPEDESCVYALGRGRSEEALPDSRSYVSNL
Procedure, shortened: (§5)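 Cardiomyocytes from male Sprague-Dawley rats, isolated by Langendorff perfusion and stored frozen (200 μg per tube). Incubated with 5 nM [3H]diltiazem and test ligand (0.1 nM-100 μM) in 50 mM Tris pH 7.4, 25 °C, 90 min. Bound ligand separated by filtration. Nonspecific binding with 100 μM diltiazem. Triplicates. pIC50 from sigmoidal fit; Ki by Cheng-Prusoff.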

Cavia porcellus [13] = species on record: Cavia porcellus; test: Cardiac activity in guinea pig heart measured as decrease in left ventricular pressure at 1 uM relative to control; format: functional; design: scale not given: the % may be the effect or the level left; procedure, shortened: as §4
Cavia porcellus [14] = species on record: Cavia porcellus; test: Negative inotropic activity in guinea pig left ventricular papillary muscle at 1 uM; format: functional, Muscle tissue
Cavia porcellus [15] = species on record: Cavia porcellus; test: Antagonist activity against calcium channel assessed as inhibition of calcium-induced contraction of potassium ion-depolarized guinea pig ileum longitudinal smooth muscle at 100 uM; format: functional; design: scale not given: the % may be the effect or the level left
Procedure, shortened: (§6)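 Guinea-pig ileum longitudinal smooth muscle segments (2 cm) held at 300-400 mg resting tension, 37 °C, in oxygenated (100% O2) Hepes-buffered PSS at pH 7.4. Isometric contraction recorded. Inhibition expressed as percentage of control. Probit log concentration–response analysis, n = 6-8.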

Cavia porcellus [16] = species on record: Cavia porcellus; test: Antagonist activity against calcium channel assessed as inhibition of calcium-induced contraction of potassium ion-depolarized guinea pig ileum longitudinal smooth muscle; format: functional; procedure, shortened: as §6
Cavia porcellus [17] = species on record: Cavia porcellus; test: Cardiac activity in guinea pig heart measured as decrease in heart rate at 1 uM by ECG relative to control; format: functional; design: scale not given: the % may be the effect or the level left; procedure, shortened: as §4
Cavia porcellus [18] = species on record: Cavia porcellus; test: Negative chronotropic activity in guinea pig right atrium at 10 uM; format: functional, Cardiac atrium; procedure, shortened: as §2
Cavia porcellus [19] = species on record: Cavia porcellus; test: Negative chronotropic activity in guinea pig right atrium; format: functional; settings: Cardiac atrium; procedure, shortened: as §2
Cavia porcellus [20] = species on record: Cavia porcellus; test: Negative inotropic activity in guinea pig left atrium at 10 uM; format: functional, Cardiac atrium; procedure, shortened: as §1
Cavia porcellus [21] = species on record: Cavia porcellus; test: Antagonist activity against calcium channel assessed as inhibition of calcium-induced contraction of potassium ion-depolarized guinea pig ileum longitudinal smooth muscle at 1 uM; format: functional; design: scale not given: the % may be the effect or the level left; procedure, shortened: as §6
Cavia porcellus [22] = species on record: Cavia porcellus; test: Negative inotropic activity in guinea pig left ventricular papillary muscle at 10 uM; format: functional, Muscle tissue
Cavia porcellus [23] = species on record: Cavia porcellus; test: Negative inotropic activity in guinea pig left atrium at 1 uM; format: functional, Cardiac atrium; procedure, shortened: as §1
Cavia porcellus [24] = species on record: Cavia porcellus; test: Negative chronotropic activity in guinea pig right atrium at 50 uM; format: functional, Cardiac atrium; procedure, shortened: as §2
Cavia porcellus [25] = species on record: Cavia porcellus; test: Negative inotropic activity in guinea pig left ventricular papillary muscle at 500 uM; format: functional, Muscle tissue
Cavia porcellus [26] = species on record: Cavia porcellus; test: Negative inotropic activity in guinea pig left atrium at 5 uM; format: functional, Cardiac atrium; procedure, shortened: as §1
Cavia porcellus [27] = species on record: Cavia porcellus; test: Antagonist activity against calcium channel assessed as inhibition of calcium-induced contraction of potassium ion-depolarized guinea pig ileum longitudinal smooth muscle at 10 uM; format: functional; design: scale not given: the % may be the effect or the level left; procedure, shortened: as §6
Cavia porcellus [28] = species on record: Cavia porcellus; test: Cardiac activity in guinea pig heart measured as increase in coronary perfusion pressure at 1 uM relative to control; format: functional; procedure, shortened: as §4
[29] = target: T1, Voltage-dependent L-type calcium channel subunit alpha-1C; test: Inhibition of [3H]diltiazem binding to Sprague-Dawley rat cardiomyocytes at 10 nM relative to control; settings: read-out: Activity; procedure, shortened: as §5
Cavia porcellus [30] = species on record: Cavia porcellus; test: Vasorelaxant activity assessed as inhibition of calcium-induced contraction of potassium ion-depolarized guinea pig aortic strips; format: functional; settings: Aorta; procedure, shortened: as §3
Cavia porcellus [31] = species on record: Cavia porcellus; test: Vasorelaxant activity assessed as inhibition of calcium-induced contraction of potassium ion-depolarized guinea pig aortic strips at 500 uM; format: functional, Aorta; design: scale not given: the % may be the effect or the level left; procedure, shortened: as §3

EC50 (Cavia porcellus [1]) [nM]	IC50 (Cavia porcellus [8]) [nM]	Compound	Activity (Cavia porcellus [4]) [%]	Activity (Cavia porcellus [11]) [%]	Activity (Cavia porcellus [13]) [%]	Activity (Cavia porcellus [17])	Activity (Cavia porcellus [18]) [%]	Activity (Cavia porcellus [23]) [%]	other results
990	–	O=C(c1ccccn1)c1conc1-c1c(Cl)cccc1Cl	25	–	–	–	–	–	Activity (Cavia porcellus [2]): 81%; Activity (Cavia porcellus [3]): 21%
3910	–	COC(=O)c1ccccc1-n1cccc1C(=O)C(Cl)(Cl)Cl	20	–	–	–	–	–	Activity (Cavia porcellus [5]): 76%; Activity (Cavia porcellus [6]): 33%
920	33700	COC(=O)c1c(-c2c(Cl)cccc2Cl)noc1C	–	14	31	4%	13	–	Activity (Cavia porcellus [7]): 30%; EC50 (Cavia porcellus [9]): 36 nM; Activity (Cavia porcellus [10]): inactive; inhibition at 100 µM [12]: 59.6%; Activity (Cavia porcellus [14]): 87%; Activity (Cavia porcellus [2]): 84%; Activity (Cavia porcellus [15]): 99%; EC50 (Cavia porcellus [16]): 6650 nM
–	480	COc1ccc([C@@H]2Sc3ccccc3N(CCN(C)C)C(=O)[C@@H]2OC(C)=O)cc1 [DILTIAZEM]	88	34	59	25%	–	–	EC50 (Cavia porcellus [9]): 1610 nM; Activity (Cavia porcellus [10]): 51%; EC30 (Cavia porcellus [19]): 70 nM; Activity (Cavia porcellus [20]): 78%; Activity (Cavia porcellus [3]): 94%; EC50 (Cavia porcellus [16]): 110 nM; Activity (Cavia porcellus [21]): 98%; Activity (Cavia porcellus [22]): 82%
1000	–	COC(=O)[C@H]1SCCN1S(=O)(=O)c1ccc(Cl)cc1	29	–	–	–	2	–	Activity (Cavia porcellus [5]): 92%
–	–	CCO[C@@]1(c2ccc(Br)cc2)SC=C(C)n2c1noc2=O	7	–	–	–	–	47	Activity (Cavia porcellus [24]): 15%
40	40000	CCOC1(c2ccc(Br)cc2)SC=C(C)n2c1noc2=O (stereo unspecified)	19	32	3	14%	–	77	Activity (Cavia porcellus [25]): 2%; Activity (Cavia porcellus [10]): 9%; Activity (Cavia porcellus [15]): 3%; Activity (Cavia porcellus [6]): 5%
70	–	CCO[C@]1(c2ccc(Br)cc2)SC=C(C)n2c1noc2=O	11	–	–	–	16	58	–
310	8210	O=S(=O)(c1ccc(Cl)cc1)N1CCC[C@@H]1c1cccs1	74	20	6	inactive	4	–	Activity (Cavia porcellus [26]): 84%; Activity (Cavia porcellus [27]): 90%; Activity (Cavia porcellus [28]): 17%; EC50 (Cavia porcellus [9]): 1380 nM; inhibition at 0.01 µM [29]: -24.8%; IC50 (Cavia porcellus [30]): 5620 nM; EC50 (Cavia porcellus [16]): 1180 nM; Activity (Cavia porcellus [22]): 93%
310	–	C=CCN(c1ccccc1)S(=O)(=O)c1ccc(Cl)cc1	–	–	–	–	5	73	IC50 (Cavia porcellus [30]): 17700 nM; Activity (Cavia porcellus [31]): 54%
300	–	CCN(c1ccccc1)S(=O)(=O)c1ccc(Cl)cc1	46	–	–	–	–	–	Activity (Cavia porcellus [26]): 90%; Activity (Cavia porcellus [3]): 7%
